Assay results reported in ChEMBL document CHEMBL3091449, “Synthesis and antimicrobial profile of N-substituted imidazolium oximes and their monoquaternary salts against multidrug resistant bacteria” (2013).

Tests used:
Kluyvera intermedia = test: Antibacterial activity against TEM-1/SHV-12/[…] expressing Enterobacter intermedius isolate 243 after 18 to 24 hrs by two-fold broth microdilution assay; format: functional
Procedure, shortened: (§1)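 CLSI two-fold broth microdilution was used. Compounds were dissolved in DMSO, brought to 10 mg/mL in medium, then serially diluted in Mueller Hinton broth over 400–0.09 µg/mL. Overnight MHB cultures were diluted to 10^6 CFU/mL, and 10 µL was added per well. Plates were incubated 18–24 h at 37 °C, then 0.2 mg/mL INT was added for 30 min at 37 °C. MIC was the lowest concentration with no visible growth or pink colour, triplicate.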

Enterobacter cloacae [1] = test: Antibacterial activity against TEM-1/SHV-12 expressing Enterobacter cloacae isolate 306 after 18 to 24 hrs by two-fold broth microdilution assay; format: functional
Bacillus cereus [2] = test: Antibacterial activity against Bacillus cereus ATCC 11778 assessed as diameter of zone of inhibition at 15 ug/disc after 24 hrs by disc diffusion method; format: functional, organism-based
Procedure, shortened: (§2)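 Gentamicin 15 µg disc run as positive control in CLSI disc diffusion. Lawn of 100 µL of 10^6 cfu/mL bacteria on Mueller Hinton agar, incubated 24 h at 37 °C. Zone diameter measured in mm including the 6 mm disc, triplicate, mean ± SE.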

Klebsiella pneumoniae [3] = test: Antibacterial activity against Klebsiella pneumoniae FNSST 011 after 18 to 24 hrs by two-fold broth microdilution assay; format: functional; procedure, shortened: as §1
Escherichia coli [4] = test: Antibacterial activity against […] expressing Escherichia coli isolate 235 after 18 to 24 hrs by two-fold broth microdilution assay; format: functional
Procedure, shortened: (§3)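 CLSI two-fold broth microdilution. Compounds dissolved in DMSO, 10 mg/mL stock, serially diluted to 400–0.09 µg/mL in Mueller Hinton broth. Wells inoculated with 10^6 CFU/mL bacteria and incubated 18–24 h at 37 °C. 0.2 mg/mL INT added for 30 min. MIC taken as the lowest concentration with no visible growth or pink colour. Triplicate.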

Aeromonas hydrophila [5] = test: Antibacterial activity against Aeromonas hydrophila FNSST 014 after 18 to 24 hrs by two-fold broth microdilution assay; format: functional; procedure, shortened: as §1
Enterobacter cloacae [6] = test: Antibacterial activity against CTX-15 expressing Enterobacter cloacae isolate 51 after 18 to 24 hrs by two-fold broth microdilution assay; format: functional
Staphylococcus aureus [7] = test: Antibacterial activity against Staphylococcus aureus ATCC 25923 after 18 to 24 hrs by two-fold broth microdilution assay; format: functional; procedure, shortened: as §1
Klebsiella pneumoniae [8] = test: Antibacterial activity against TEM-1/SHV-12 expressing Klebsiella pneumoniae isolate 303 after 18 to 24 hrs by two-fold broth microdilution assay; format: functional; procedure, shortened: as §1
Escherichia coli [9] = test: Antibacterial activity against TEM-1/SHV-12 expressing Escherichia coli isolate 237 after 18 to 24 hrs by two-fold broth microdilution assay; format: functional; procedure, shortened: as §3
Aeromonas hydrophila [10] = test: Antibacterial activity against TEM-1/SHV-12 expressing Aeromonas hydrophila isolate 268 after 18 to 24 hrs by two-fold broth microdilution assay; format: functional; procedure, shortened: as §1
Enterococcus faecalis [11] = test: Antibacterial activity against Enterococcus faecalis ATCC 29212 assessed as diameter of zone of inhibition at 15 ug/disc after 24 hrs by disc diffusion method; format: functional, organism-based; procedure, shortened: as §2
Aeromonas hydrophila [12] = test: Antibacterial activity against Aeromonas hydrophila FNSST 014 assessed as diameter of zone of inhibition at 15 ug/disc after 24 hrs by disc diffusion method; format: functional, organism-based; procedure, shortened: as §2
Enterobacter cloacae [13] = test: Antibacterial activity against TEM-1/CTX-M-15 expressing Enterobacter cloacae isolate 62 after 18 to 24 hrs by two-fold broth microdilution assay; format: functional
Pseudomonas aeruginosa [14] = test: Antibacterial activity against GIM-1 expressing Pseudomonas aeruginosa isolate 197 after 18 to 24 hrs by two-fold broth microdilution assay; format: functional; procedure, shortened: as §1
Acinetobacter baumannii = test: Antibacterial activity against SIM-1 expressing Acinetobacter baumannii isolate 170 after 18 to 24 hrs by two-fold broth microdilution assay; format: functional; procedure, shortened: as §3
Bacillus cereus [15] = test: Antibacterial activity against Bacillus cereus ATCC 11778 after 18 to 24 hrs by two-fold broth microdilution assay; format: functional; procedure, shortened: as §1
Escherichia coli [16] = test: Antibacterial activity against […] expressing Escherichia coli isolate 4024 after 18 to 24 hrs by two-fold broth microdilution assay; format: functional; procedure, shortened: as §3
Pseudomonas aeruginosa [17] = test: Antibacterial activity against Pseudomonas aeruginosa FNSST 982 assessed as diameter of zone of inhibition at 15 ug/disc after 24 hrs by disc diffusion method; format: functional, organism-based; procedure, shortened: as §2
Aeromonas caviae [18] = test: Antibacterial activity against […] expressing Aeromonas caviae isolate 258 after 18 to 24 hrs by two-fold broth microdilution assay; format: functional; procedure, shortened: as §1
Pseudomonas aeruginosa [19] = test: Antibacterial activity against Pseudomonas aeruginosa FNSST 982 after 18 to 24 hrs by two-fold broth microdilution assay; format: functional; procedure, shortened: as §1
Staphylococcus aureus [20] = test: Antibacterial activity against Staphylococcus aureus ATCC 25923 assessed as diameter of zone of inhibition at 15 ug/disc after 24 hrs by disc diffusion method; format: functional, organism-based; procedure, shortened: as §2
Klebsiella pneumoniae [21] = test: Antibacterial activity against Klebsiella pneumoniae FNSST 011 assessed as diameter of zone of inhibition at 15 ug/disc after 24 hrs by disc diffusion method; format: functional, organism-based; procedure, shortened: as §2
Escherichia coli [22] = test: Antibacterial activity against Escherichia coli FNSST 982 assessed as diameter of zone of inhibition at 15 ug/disc after 24 hrs by disc diffusion method; format: functional, organism-based; procedure, shortened: as §2
Clostridium perfringens [23] = test: Antibacterial activity against Clostridium perfringens FNSST 4999 assessed as diameter of zone of inhibition at 15 ug/disc after 24 hrs by disc diffusion method; format: functional, organism-based; procedure, shortened: as §2
Aeromonas caviae [24] = test: Antibacterial activity against TEM-1/CTX-M-15 expressing Aeromonas caviae isolate 260 after 18 to 24 hrs by two-fold broth microdilution assay; format: functional; procedure, shortened: as §1
Escherichia coli [25] = test: Antibacterial activity against Escherichia coli FNSST 982 after 18 to 24 hrs by two-fold broth microdilution assay; format: functional; procedure, shortened: as §1
Clostridium perfringens [26] = test: Antibacterial activity against Clostridium perfringens FNSST 4999 after 18 to 24 hrs by two-fold broth microdilution assay; format: functional; procedure, shortened: as §3
Enterococcus faecalis [27] = test: Antibacterial activity against Enterococcus faecalis ATCC 29212 after 18 to 24 hrs by two-fold broth microdilution assay; format: functional; procedure, shortened: as §1
[28] = test system: Stenotrophomonas maltophilia; test: Antibacterial activity against […] expressing Stenotrophomonas maltophilia isolate 125 after 18 to 24 hrs by two-fold broth microdilution assay; format: functional; procedure, shortened: as §1
Aspergillus fumigatus = test: Antifungal activity against Aspergillus fumigatus FNSST 3833 assessed as diameter of zone of inhibition at 250 ug/disc after 72 hrs by disc diffusion method; format: functional; settings: FNSST 3833, 72 h, read-out: DIZ
Procedure, shortened: (§4)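 Fungi were grown overnight at 30 °C in Sabouraud dextrose broth to 10^4 cfu/mL, and 100 µL was spread on Sabouraud dextrose agar. 6 mm discs carried 250 µg (25 µL of a 10 mg/mL stock in 96% ethanol), with ethanol as the negative control. Incubation was at 30 °C for 48 h (yeast) or 72 h (molds). Zone diameter was read including the disc, in triplicate, mean ± SE.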

Clostridium perfringens [29] = test: Antibacterial activity against Clostridium perfringens FNSST 4999 assessed as diameter of zone of inhibition at 250 ug/disc after 24 hrs by disc diffusion method; format: functional; settings: FNSST 4999, 24 h, read-out: DIZ
Procedure, shortened: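 Disc diffusion per CLSI: 100 µL of 10^6 cfu/mL bacterial suspension spread on Mueller Hinton agar. 6 mm discs loaded with 25 µL of 10 mg/mL compound stock in 96% ethanol (250 µg/disc); ethanol as negative control. Incubated 24 h at 37 °C. Inhibition zone diameter measured in mm including the disc, triplicate, reported as mean ± SE.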

Pseudomonas aeruginosa [30] = test: Antibacterial activity against Pseudomonas aeruginosa FNSST 982 assessed as diameter of zone of inhibition at 250 ug/disc after 24 hrs by disc diffusion method; format: functional; settings: FNSST 982, 24 h, read-out: DIZ
Procedure, shortened: (§5)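 Bacteria were grown overnight at 37 °C in TSB to about 10^6 cfu/mL, and 100 µL was spread on Mueller Hinton agar. Sterile 6 mm discs were each loaded with 25 µL of a 10 mg/mL stock in 96% ethanol, giving 250 µg/disc. Ethanol served as the negative control. Plates were incubated 24 h at 37 °C. Inhibition zone diameter was measured including the disc, in triplicate, as mean ± SE.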

Klebsiella pneumoniae [31] = test: Antibacterial activity against Klebsiella pneumoniae FNSST 011 assessed as diameter of zone of inhibition at 250 ug/disc after 24 hrs by disc diffusion method; format: functional; settings: FNSST 011, 24 h, read-out: DIZ; procedure, shortened: as §5
Bacillus cereus [32] = test: Antibacterial activity against Bacillus cereus ATCC 11778 assessed as diameter of zone of inhibition at 250 ug/disc after 24 hrs by disc diffusion method; format: functional; settings: ATCC 11778, 24 h, read-out: DIZ; procedure, shortened: as §5
Enterococcus faecalis [33] = test: Antibacterial activity against Enterococcus faecalis ATCC 29212 assessed as diameter of zone of inhibition at 250 ug/disc after 24 hrs by disc diffusion method; format: functional; settings: ATCC 29212, 24 h, read-out: DIZ; procedure, shortened: as §5
Aeromonas hydrophila [34] = test: Antibacterial activity against Aeromonas hydrophila FNSST 014 assessed as diameter of zone of inhibition at 250 ug/disc after 24 hrs by disc diffusion method; format: functional; settings: FNSST 014, 24 h, read-out: DIZ; procedure, shortened: as §5
Candida albicans = test: Antifungal activity against Candida albicans ATCC 10231 assessed as diameter of zone of inhibition at 250 ug/disc after 48 hrs by disc diffusion method; format: functional; settings: ATCC 10231, 48 h, read-out: DIZ; procedure, shortened: as §4
Escherichia coli [35] = test: Ratio of gentamicin MIC to compound MIC for Escherichia coli FNSST 982; format: functional
Escherichia coli [36] = test: Antibacterial activity against Escherichia coli FNSST 982 assessed as diameter of zone of inhibition at 250 ug/disc after 24 hrs by disc diffusion method; format: functional; settings: FNSST 982, 24 h, read-out: DIZ; procedure, shortened: as §5
Staphylococcus aureus [37] = test: Antibacterial activity against Staphylococcus aureus ATCC 25923 assessed as diameter of zone of inhibition at 250 ug/disc after 24 hrs by disc diffusion method; format: functional; settings: ATCC 25923, 24 h, read-out: DIZ; procedure, shortened: as §5
Talaromyces funiculosus = test: Antifungal activity against Penicillium funiculosum FNSST 3724 assessed as diameter of zone of inhibition at 250 ug/disc after 72 hrs by disc diffusion method; format: functional; settings: FNSST 3724, 72 h, read-out: DIZ; procedure, shortened: as §4

Compound: GENTAMICIN
- MIC (Kluyvera intermedia): 2 µg/mL
- MIC (Enterobacter cloacae [1]): 256 µg/mL
- inhibition zone (IZ) (Bacillus cereus [2]): 18.2 mm
- MIC (Klebsiella pneumoniae [3]): 8 µg/mL
- MIC (Escherichia coli [4]): 16 µg/mL
- MIC (Aeromonas hydrophila [5]): 8 µg/mL
- MIC (Enterobacter cloacae [6]): 128 µg/mL
- MIC (Staphylococcus aureus [7]): 1 µg/mL
- MIC (Klebsiella pneumoniae [8]): 32 µg/mL
- MIC (Escherichia coli [9]): 8 µg/mL
- MIC (Aeromonas hydrophila [10]): 4 µg/mL
- inhibition zone (IZ) (Enterococcus faecalis [11]): 14.6 mm
- inhibition zone (IZ) (Aeromonas hydrophila [12]): 12.6 mm
- MIC (Enterobacter cloacae [13]): 4 µg/mL
- MIC (Pseudomonas aeruginosa [14]): > 8 µg/mL
- MIC (Acinetobacter baumannii): 16 µg/mL
- MIC (Bacillus cereus [15]): 4 µg/mL
- MIC (Escherichia coli [16]): 64 µg/mL
- inhibition zone (IZ) (Pseudomonas aeruginosa [17]): 9.2 mm
- MIC (Aeromonas caviae [18]): 12.8 µg/mL
- MIC (Pseudomonas aeruginosa [19]): 64 µg/mL
- inhibition zone (IZ) (Staphylococcus aureus [20]): 23.9 mm
- inhibition zone (IZ) (Klebsiella pneumoniae [21]): 18.2 mm
- inhibition zone (IZ) (Escherichia coli [22]): 11.5 mm
- inhibition zone (IZ) (Clostridium perfringens [23]): 21.7 mm
- MIC (Aeromonas caviae [24]): 32 µg/mL
- MIC (Escherichia coli [25]): 32 µg/mL
- MIC (Clostridium perfringens [26]): 0.5 µg/mL
- MIC (Enterococcus faecalis [27]): 4 µg/mL
- MIC [28]: 2 µg/mL

Compound: O/N=C/c1n(Cc2ccccc2)cc[n+]1-c1ccccc1.[Br-]
- zone of inhibition at 250 µg/disc (Aspergillus fumigatus): 20.8 mm
- zone of inhibition at 250 µg/disc (Clostridium perfringens [29]): 16.6 mm
- zone of inhibition at 250 µg/disc (Pseudomonas aeruginosa [30]): 14.9 mm
- MIC (Klebsiella pneumoniae [3]): 31.2 µg/mL
- MIC (Aeromonas hydrophila [5]): 25 µg/mL
- MIC (Staphylococcus aureus [7]): 12.5 µg/mL
- zone of inhibition at 250 µg/disc (Klebsiella pneumoniae [31]): 15.5 mm
- zone of inhibition at 250 µg/disc (Bacillus cereus [32]): 15 mm
- zone of inhibition at 250 µg/disc (Enterococcus faecalis [33]): 13.3 mm
- zone of inhibition at 250 µg/disc (Aeromonas hydrophila [34]): 15.3 mm
- zone of inhibition at 250 µg/disc (Candida albicans): 18.1 mm
- Ratio (Escherichia coli [35]): 10
- zone of inhibition at 250 µg/disc (Escherichia coli [36]): 12.3 mm
- zone of inhibition at 250 µg/disc (Staphylococcus aureus [37]): 12.5 mm
- MIC (Bacillus cereus [15]): 25 µg/mL
- MIC (Pseudomonas aeruginosa [19]): 25 µg/mL
- MIC (Escherichia coli [25]): 3.12 µg/mL
- MIC (Clostridium perfringens [26]): 25 µg/mL
- MIC (Enterococcus faecalis [27]): 25 µg/mL
- zone of inhibition at 250 µg/disc (Talaromyces funiculosus): 17.4 mm
